Test results published in ChEMBL document CHEMBL1155341, “Synthesis and antibacterial activity of 7-(1,2,3,4-tetrahydropyrrolo[1,2-a]pyrazin-7-yl) quinolones” (2009).
≈ marks a conversion by molar mass, not a printed value. Calls of active or inactive are those of the source. No cut-off for these calls is given here.

How the values were obtained:
Format in all cases: functional
[1] = test system: Streptococcus pneumoniae; assay: Antibacterial activity against ciprofloxacin resistant Streptococcus pneumoniae OC5458 by broth microdilution method
In short: (§1)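 MIC determined by broth microdilution following CLSI (formerly NCCLS) M7-A5 guidelines for aerobically growing bacteria. MIC is the lowest compound concentration inhibiting visible growth. Strains are ciprofloxacin-resistant clinical isolates tested within a six-strain abbreviated panel.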

[2] = test system: Staphylococcus aureus; assay: Antibacterial activity against ciprofloxacin susceptible Staphylococcus aureus subsp. aureus ATCC 13709 by broth microdilution method
In short: (§2)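 Broth microdilution per CLSI (NCCLS M7-A5) guidelines; MIC taken as lowest concentration inhibiting visible growth. Strains are ciprofloxacin-susceptible reference strains.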

[3] = test system: Streptococcus pneumoniae; assay: Antibacterial activity against ciprofloxacin susceptible Streptococcus pneumoniae ATCC 49619 by broth microdilution method; in short: as §2
[4] = test system: Streptococcus pneumoniae; assay: Antibacterial activity against ciprofloxacin resistant Streptococcus pneumoniae OC5462 by broth microdilution method; in short: as §1
[5] = test system: Streptococcus pneumoniae; assay: Antibacterial activity against ciprofloxacin resistant Streptococcus pneumoniae OC5465 by broth microdilution method; in short: as §1
[6] = test system: Escherichia coli; assay: Antibacterial activity against ciprofloxacin susceptible Escherichia coli ATCC 25922 by broth microdilution method; in short: as §2
[7] = test system: Staphylococcus aureus; assay: Antimicrobial activity against Staphylococcus aureus subsp. aureus ATCC 13709 infected in po dosed Swiss Webster mouse treated 1 hr after infection measured fter 3 days; details: ATCC 13709, po
In short: (§3)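 Female Swiss-Webster mice infected ip with S. aureus ATCC13709; test compound given subcutaneously or orally 1 h post-infection; mortality followed for three days; untreated infected mice served as controls.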

[8] = test system: Staphylococcus aureus; assay: Antimicrobial activity against Staphylococcus aureus subsp. aureus ATCC 13709 infected in sc dosed Swiss Webster mouse treated 1 hr after infection measured fter 3 days; details: ATCC 13709, sc; in short: as §3

Row | SMILES | MIC [1] | MIC [2] | MIC [3] | MIC [4] | MIC [5] | MIC [6] | ED50 [7] | ED50 [8]
1 | C[C@H]1Cn2cc(-c3nc4c(cc3F)C(=O)C(C(=O)O)CN4c3ccc(F)cc3F)cc2CN1 (stereo not given in full) | 16 µg/mL (≈ 35.1 µM) | 0.12 µg/mL (≈ 0.263 µM) | 1 µg/mL (≈ 2.19 µM) | 16 µg/mL (≈ 35.1 µM) | 2 µg/mL (≈ 4.38 µM) | 16 µg/mL (≈ 35.1 µM) |  | 
2 | C[C@H]1COc2c(-c3cc4n(c3)CCNC4)c(F)cc3c2N1CC(C(=O)O)C3=O (stereo not given in full) | > 16 µg/mL | 0.5 µg/mL (≈ 1.3 µM) | 2 µg/mL (≈ 5.19 µM) | > 16 µg/mL | 1 µg/mL (≈ 2.59 µM) | > 16 µg/mL |  | 
3 | COc1c(-c2cc3n(c2)C[C@H](C)NC3)c(F)cc2c1N(C1CC1)CC(C(=O)O)C2=O (stereo not given in full) | 0.5 µg/mL (≈ 1.21 µM) | 0.03 µg/mL (≈ 0.0726 µM) | 0.12 µg/mL (≈ 0.29 µM) | 1 µg/mL (≈ 2.42 µM) | 0.25 µg/mL (≈ 0.605 µM) | 0.5 µg/mL (≈ 1.21 µM) | 4 mg/kg | < 1.25 mg/kg
4 | C[C@@H]1NCCn2cc(-c3nc4c(cc3F)C(=O)C(C(=O)O)CN4c3ccc(F)cc3F)cc21 (stereo not given in full) | > 16 µg/mL | 1 µg/mL (≈ 2.19 µM) | 4 µg/mL (≈ 8.76 µM) | > 16 µg/mL | 8 µg/mL (≈ 17.5 µM) | > 16 µg/mL |  | 
5 | COc1c(-c2cc3n(c2)C[C@@H](C)NC3)c(F)cc2c1N(C1CC1)CC(C(=O)O)C2=O (stereo not given in full) | 1 µg/mL (≈ 2.42 µM) | 0.25 µg/mL (≈ 0.605 µM) | 0.25 µg/mL (≈ 0.605 µM) | 2 µg/mL (≈ 4.84 µM) | 0.5 µg/mL (≈ 1.21 µM) | 1 µg/mL (≈ 2.42 µM) |  | 
6 | C[C@H]1NCCn2cc(-c3cc4c(cc3F)C(=O)C(C(=O)O)CN4C3CC3)cc21 (stereo not given in full) | 8 µg/mL (≈ 20.9 µM) | 0.25 µg/mL (≈ 0.652 µM) | 1 µg/mL (≈ 2.61 µM) | 16 µg/mL (≈ 41.7 µM) | 0.25 µg/mL (≈ 0.652 µM) | 4 µg/mL (≈ 10.4 µM) |  | 
7 | C[C@@H]1NCCn2cc(-c3cc4c(cc3F)C(=O)C(C(=O)O)CN4C3CC3)cc21 (stereo not given in full) | 4 µg/mL (≈ 10.4 µM) | 0.25 µg/mL (≈ 0.652 µM) | 1 µg/mL (≈ 2.61 µM) | 16 µg/mL (≈ 41.7 µM) | 0.5 µg/mL (≈ 1.3 µM) | 4 µg/mL (≈ 10.4 µM) |  | 
8 | COc1c(-c2cc3n(c2)CCNC3)c(F)cc2c1N(C1CC1)CC(C(=O)O)C2=O (stereo not given) | 1 µg/mL (≈ 2.5 µM) | 0.03 µg/mL (≈ 0.0751 µM) | 0.25 µg/mL (≈ 0.626 µM) | 1 µg/mL (≈ 2.5 µM) | 0.12 µg/mL (≈ 0.3 µM) | 1 µg/mL (≈ 2.5 µM) |  | 
9 | C[C@@H]1NCCn2cc(-c3nc4c(cc3F)C(=O)C(C(=O)O)CN4C3CC3)cc21 (stereo not given in full) | 8 µg/mL (≈ 20.8 µM) | 0.5 µg/mL (≈ 1.3 µM) | 1 µg/mL (≈ 2.6 µM) | 8 µg/mL (≈ 20.8 µM) | 1 µg/mL (≈ 2.6 µM) | 8 µg/mL (≈ 20.8 µM) |  | 
10 | COc1c(-c2cc3n(c2)CCN[C@H]3C)c(F)cc2c1N(C1CC1)CC(C(=O)O)C2=O (stereo not given in full) | 1 µg/mL (≈ 2.42 µM) | 0.12 µg/mL (≈ 0.29 µM) | 0.5 µg/mL (≈ 1.21 µM) | 4 µg/mL (≈ 9.67 µM) | 0.5 µg/mL (≈ 1.21 µM) | 2 µg/mL (≈ 4.84 µM) |  | 
11 | C[C@@H]1NCCn2cc(-c3ccc4c(c3OC(F)F)N(C3CC3)CC(C(=O)O)C4=O)cc21 (stereo not given in full) | 4 µg/mL (≈ 9.27 µM) | 0.5 µg/mL (≈ 1.16 µM) | 1 µg/mL (≈ 2.32 µM) | 16 µg/mL (≈ 37.1 µM) | 2 µg/mL (≈ 4.64 µM) | 4 µg/mL (≈ 9.27 µM) |  | 
12 | C[C@H]1Cn2cc(-c3nc4c(cc3F)C(=O)C(C(=O)O)CN4C3CC3)cc2CN1 (stereo not given in full) | 8 µg/mL (≈ 20.8 µM) | 0.06 µg/mL (≈ 0.156 µM) | 0.5 µg/mL (≈ 1.3 µM) | 8 µg/mL (≈ 20.8 µM) | 0.25 µg/mL (≈ 0.65 µM) | 2 µg/mL (≈ 5.2 µM) |  | 
13 | COc1c(-c2cc3n(c2)CCN[C@@H]3C)c(F)cc2c1N(C1CC1)CC(C(=O)O)C2=O (stereo not given in full) | > 16 µg/mL | 0.25 µg/mL (≈ 0.605 µM) | 2 µg/mL (≈ 4.84 µM) | 16 µg/mL (≈ 38.7 µM) | 2 µg/mL (≈ 4.84 µM) | 8 µg/mL (≈ 19.3 µM) |  | 
14 | C[C@@H]1NCCn2cc(-c3c(F)cc4c5c3OC[C@H](C)N5CC(C(=O)O)C4=O)cc21 (stereo not given in full) | 4 µg/mL (≈ 10 µM) | 0.25 µg/mL (≈ 0.626 µM) | 1 µg/mL (≈ 2.5 µM) | 8 µg/mL (≈ 20 µM) | 0.5 µg/mL (≈ 1.25 µM) | 4 µg/mL (≈ 10 µM) |  | 
15 | C[C@H]1Cn2cc(-c3ccc4c(c3OC(F)F)N(C3CC3)CC(C(=O)O)C4=O)cc2CN1 (stereo not given in full) | 1 µg/mL (≈ 2.32 µM) | 0.12 µg/mL (≈ 0.278 µM) | 1 µg/mL (≈ 2.32 µM) | 8 µg/mL (≈ 18.5 µM) | 1 µg/mL (≈ 2.32 µM) | 1 µg/mL (≈ 2.32 µM) |  | 
16 | C[C@H]1Cn2cc(-c3c(F)cc4c5c3OC[C@H](C)N5CC(C(=O)O)C4=O)cc2CN1 (stereo not given in full) | 4 µg/mL (≈ 10 µM) | 0.25 µg/mL (≈ 0.626 µM) | 1 µg/mL (≈ 2.5 µM) | 8 µg/mL (≈ 20 µM) | 0.5 µg/mL (≈ 1.25 µM) | 4 µg/mL (≈ 10 µM) |  | 
17 | O=C(O)c1cn(C2CC2)c2cc(N3CCNCC3)c(F)cc2c1=O [CIPROFLOXACIN] | > 16 µg/mL | 0.12 µg/mL (≈ 0.362 µM) | 1 µg/mL (≈ 3.02 µM) | > 16 µg/mL | > 16 µg/mL | 0.03 µg/mL (≈ 0.0905 µM) | 10.8 mg/kg | 1.4 mg/kg
18 | C[C@@H]1NCCn2cc(-c3c(F)cc4c(c3OC(F)F)N(C3CC3)CC(C(=O)O)C4=O)cc21 (stereo not given in full) | 2 µg/mL (≈ 4.45 µM) | 0.25 µg/mL (≈ 0.556 µM) | 2 µg/mL (≈ 4.45 µM) | 8 µg/mL (≈ 17.8 µM) | 2 µg/mL (≈ 4.45 µM) | 1 µg/mL (≈ 2.23 µM) |  | 
19 | O=C(O)C1CN(C2CC2)c2c(ccc(-c3cc4n(c3)CCNC4)c2OC(F)F)C1=O (stereo not given) | inactive | 0.06 µg/mL (≈ 0.144 µM) | 0.5 µg/mL (≈ 1.2 µM) | 8 µg/mL (≈ 19.2 µM) | 0.25 µg/mL (≈ 0.599 µM) | 1 µg/mL (≈ 2.4 µM) |  | 
20 | C[C@H]1Cn2cc(-c3cc4c(cc3F)C(=O)C(C(=O)O)CN4C3CC3)cc2CN1 (stereo not given in full) | 2 µg/mL (≈ 5.22 µM) | 0.06 µg/mL (≈ 0.156 µM) | 0.5 µg/mL (≈ 1.3 µM) | 4 µg/mL (≈ 10.4 µM) | 0.12 µg/mL (≈ 0.313 µM) | 2 µg/mL (≈ 5.22 µM) |  | 
21 | C[C@H]1NCCn2cc(-c3ccc4c(c3OC(F)F)N(C3CC3)CC(C(=O)O)C4=O)cc21 (stereo not given in full) | 8 µg/mL (≈ 18.5 µM) | 0.5 µg/mL (≈ 1.16 µM) | 1 µg/mL (≈ 2.32 µM) | 16 µg/mL (≈ 37.1 µM) | 4 µg/mL (≈ 9.27 µM) | 4 µg/mL (≈ 9.27 µM) |  | 
